Source: ChEMBL document CHEMBL5329178, “Synthesis and antibacterial activity of 2-benzylidene-3-oxobutanamide derivatives against resistant pathogens” (RSC Med Chem, 2023)
Active and inactive are the calls of the source. No cut-off for these calls is given here.

How the values were obtained:
[1] = Octanol/Water partition coefficient, logP of the compound; format: physicochemical
[2] = Solubility of the compound in water; format: physicochemical; details: buffer
[3] = test system: Staphylococcus aureus; experiment: Antibacterial activity against Staphylococcus aureus assessed as growth inhibition at 32 ug/mL by whole cell growth inhibition assay relative to control; format: functional; details: read-out: GI
In short: (§1)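 Primary single-concentration screen at 32 µg/mL, final DMSO ≤1%, duplicate on different plates. Mid-log cultures in cation-adjusted Mueller Hinton broth at 5×10^5 CFU/mL; 37 °C, 18 h, no shaking. OD600 read; % growth inhibition relative to media-only and untreated-bacteria controls on the same plate. Strains: E. coli ATCC 25922, A. baumannii ATCC 19606, S. aureus ATCC 43300 (MRSA).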

[4] = test system: Escherichia coli; experiment: Antibacterial activity against Escherichia coli assessed as growth inhibition at 32 ug/mL by whole cell growth inhibition assay relative to control; format: functional; details: read-out: GI; in short: as §1
[5] = test system: Acinetobacter baumannii; experiment: Antibacterial activity against Acinetobacter baumannii assessed as growth inhibition at 32 ug/mL by whole cell growth inhibition assay relative to control; format: functional; details: read-out: GI; in short: as §1
[6] = test system: Staphylococcus aureus; experiment: Antibacterial activity against methicillin resistant Staphylococcus aureus assessed as growth inhibition at 32 ug/mL by HIT assay relative to control; format: functional; details: read-out: GI
In short: (§2)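 A. baumannii ATCC 19606 and MRSA ATCC 43300 were grown overnight in cation-adjusted Mueller Hinton broth at 37 °C, subcultured to mid-log, and added at 5×10^5 CFU/mL to an 8-point, 2-fold dilution series (32–0.25 µg/mL; ≤0.5% DMSO). After 18 h static at 37 °C, OD600 was read. Percent inhibition was taken against media-only and untreated-bacteria wells, in duplicate. MIC was the lowest concentration giving ≥80% inhibition.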

[7] = Cytotoxicity against human HEK293 cells assessed as cell viability at 64 ug/ml relative to control; format: toxicity, cell-based; details: at 64 µg/mL, read-out: Activity
[8] = Hemolytic activity in RBC (unknown origin) assessed as cell viability at 64 ug/ml relative to control; format: toxicity, cell-based, Erythrocyte; details: red blood cells (erythrocytes), at 64 µg/mL, read-out: Activity
[9] = test system: Staphylococcus aureus; experiment: Bacteriostatic activity against Staphylococcus aureus ATCC 700698 assessed as log reduction in colony forming unit measured per ml after 24 hrs by time kill assay; format: functional
In short: (§3)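 Time-kill assay in cation-adjusted MHB. Overnight cultures (S. aureus MRSA ATCC 700698; A. baumannii ATCC 19606) diluted 1:10,000, grown 2 h at 37 °C, 220 rpm to early exponential phase. […] Aliquots taken at intervals, tenfold serially diluted, plated on MHA overnight at 37 °C for CFU counts.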

[10] = test system: Staphylococcus aureus; experiment: Antibacterial activity against methicillin resistant Staphylococcus aureus assessed as growth inhibition at 2 ug/mL by HIT assay relative to control; format: functional; details: read-out: GI; in short: as §2
[11] = test system: Acinetobacter baumannii; experiment: Antibacterial activity against Multi drug resistant Acinetobacter baumannii assessed as growth inhibition at 16 ug/mL by HIT assay relative to control; format: functional; details: read-out: GI; in short: as §2
[12] = test system: Staphylococcus aureus; experiment: Bacteriostatic activity against methicillin resistant Staphylococcus aureus assessed as log reduction in colony forming unit measured after 24 hrs by time kill assay; format: functional
In short: (§4)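 MRSA ATCC 700698 and A. baumannii ATCC 19606 overnight cultures were diluted 1:10,000 in MHB and grown 2 h at 37 °C and 220 rpm to early exponential phase. […] At intervals, aliquots were tenfold serially diluted, plated on MHA and incubated overnight at 37 °C for CFU counts.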

[13] = test system: Acinetobacter baumannii; experiment: Bactericidal activity against multi-drug resistant Acinetobacter baumannii assessed as log reduction in colony forming unit measured after 24 hrs by time kill assay; format: functional; in short: as §4
[14] = test system: Acinetobacter baumannii; experiment: Antibacterial activity against Multi drug resistant Acinetobacter baumannii assessed as growth inhibition at 32 ug/mL by HIT assay relative to control; format: functional; details: read-out: GI; in short: as §2
[15] = test system: Acinetobacter baumannii; experiment: Bactericidal activity against Acinetobacter baumannii assessed as log reduction in bacterial count measured after 24 hrs by time kill assay; format: functional; in short: as §3
[16] = test system: Staphylococcus aureus; experiment: Antibacterial activity against methicillin resistant Staphylococcus aureus assessed as growth inhibition at 16 ug/mL by HIT assay relative to control; format: functional; details: read-out: GI; in short: as §2
[17] = test system: Staphylococcus aureus; experiment: Antibacterial activity against methicillin resistant Staphylococcus aureus assessed as growth inhibition; format: functional, organism-based; in short: as §2
[18] = test system: Acinetobacter baumannii; experiment: Antibacterial activity against susceptible Acinetobacter baumannii; format: functional

SMILES	logP [1]	solubility [2]	inhibition of growth at 32 µg/mL [3]	inhibition of growth at 32 µg/mL [4]	inhibition of growth at 32 µg/mL [5]	further results
CC(=O)/C(=C/c1ccc(OCc2ccccc2)cc1)C(N)=O	2.72	Soluble	–	–	–	–
CC(=O)/C(=C/c1ccccc1F)C(N)=O	1.66	Soluble	43.8%	59.7%	58.2%	–
CC(=O)/C(=C/c1ccc(O)cc1)C(N)=O	0.94	Soluble	–	–	–	–
CC(=O)/C(=C/c1cccc(C#N)c1)C(N)=O	1.15	Soluble	–	–	–	–
CC(=O)/C(=C/c1ccccc1Br)C(N)=O	1.62	Soluble	93.8%	51.6%	60%	inhibition of growth at 32 µg/mL [6]: 80%; viability at 64 ug/ml [7]: 90.2%; viability at 64 ug/ml [8]: 95.3%; Activity [9]: 2 log10CFU/ml
COc1cccc(/C=C(/C(C)=O)C(N)=O)c1OC	1.3	Soluble	–	–	–	–
CC(=O)/C(=C/c1ccc(Cl)cc1)C(N)=O	1.88	Soluble	87.5%	67.8%	65.4%	–
CC(=O)/C(=C/c1ccc([N+](=O)[O-])cc1)C(N)=O	1.13	Soluble	98.2%	68.1%	30.5%	inhibition of growth at 2 µg/mL [10]: 98.7%; viability at 64 ug/ml [7]: 90.6%; viability at 64 ug/ml [8]: 95.1%; Activity [9]: 2 log10CFU/ml
CC(=O)/C(=C/c1ccc(C#N)cc1)C(N)=O	1.13	Soluble	–	–	–	–
CC(=O)/C(=C/c1ccccc1[N+](=O)[O-])C(N)=O	1.09	Soluble	–	–	–	–
COc1cc(/C=C/C(=O)CC(=O)/C=C/c2ccc(O)c(OC)c2)ccc1O [CURCUMIN]	3.03	Soluble	–	–	–	–
CC(=O)/C(=C/c1cccc(F)c1)C(N)=O	1.49	Soluble	–	–	–	–
CC(=O)/C(=C/c1ccc(Br)cc1)C(N)=O	1.62	Soluble	83.7%	51.8%	53%	inhibition of growth at 32 µg/mL [6]: 94.2%; viability at 64 ug/ml [7]: 94.8%; viability at 64 ug/ml [8]: 98.9%; Activity [9]: 2 log10CFU/ml
CCc1ccc(/C=C(/C(C)=O)C(N)=O)cc1	1.99	Soluble	–	–	–	–
CC(=O)/C(=C/c1ccccc1)C(N)=O	1.6	Soluble	–	–	–	–
CC(=O)/C(=C/c1ccc(C(F)(F)F)cc1)C(N)=O	2.43	Soluble	–	–	–	–
CC(=O)/C(=C/c1ccc2c(c1)OCO2)C(N)=O	1.23	Soluble	–	–	–	–
CC(=O)/C(=C/c1cccc([N+](=O)[O-])c1)C(N)=O	1.15	Soluble	83.7%	51.1%	98%	inhibition of growth at 2 µg/mL [10]: 99.4%; inhibition of growth at 16 µg/mL [11]: 98.2%; viability at 64 ug/ml [7]: 93.8%; viability at 64 ug/ml [8]: 96.4%; Activity [9]: 2 log10CFU/ml; Activity [12]: >3 log10CFU; Activity [13]: >3 log10CFU
CC(=O)/C(=C/c1ccccc1C#N)C(N)=O	1.09	Soluble	14.4%	52.1%	70.8%	inhibition of growth at 32 µg/mL [14]: 50.5%; viability at 64 ug/ml [7]: 97.6%; viability at 64 ug/ml [8]: 92.2%; log(activity) [15]: >3
CC(=O)/C(=C/c1ccc(C)cc1)C(N)=O	1.68	Soluble	–	–	–	–
COc1cc(/C=C(/C(C)=O)C(N)=O)cc(OC)c1OC	1.41	Soluble	–	–	–	–
CCc1ccc(/C=C(/C(C)=O)C(N)=O)cc1[N+](=O)[O-]	1.31	Soluble	82.7%	25.5%	27.7%	inhibition of growth at 16 µg/mL [16]: 99.2%; viability at 64 ug/ml [7]: 88.9%; viability at 64 ug/ml [8]: 94.5%
CC(=O)/C(=C/c1cccc(Br)c1)C(N)=O	1.73	Soluble	–	–	–	–
O=C(/C=C/c1ccccc1)c1ccccc1 [CHALCONE]	3.29	Soluble	–	–	–	–
CN[C@H](CC(C)C)C(=O)N[C@H]1C(=O)N[C@@H](CC(N)=O)C(=O)N[C@H]2C(=O)N[C@H]3C(=O)N[C@H](C(=O)N[C@H](C(=O)O)c4cc(O)cc(O)c4-c4cc3ccc4O)[C@H](O)c3ccc(c(Cl)c3)Oc3cc2cc(c3O[C@@H]2O[C@H](CO)[C@@H](O)[C@H](O)[C@H]2O[C@H]2C[C@](C)(N)[C@H](O)[C@H](C)O2)Oc2ccc(cc2Cl)[C@H]1O.Cl [VANCOMYCIN HYDROCHLORIDE]	–	–	–	–	–	growth inhibition (GI) [17]: inactive; MIC [18]: 0.25 µg/mL
CC(=O)/C(=C/c1ccccc1Cl)C(N)=O	1.38	Soluble	98.1%	66.8%	58.8%	–
